# Experimental data reported in ChEMBL document CHEMBL1123620, “Renin inhibitors. Statine-containing tetrapeptides with varied hydrophobic carboxy termini” (J Med Chem, 1987).
# How the values were obtained:
# Renin [1] = target: T1, Renin (Homo sapiens, UniProt P00797); test: Inhibition of human plasma renin at 10e-9 M concentration; conditions: read-out: I50
# T1 sequence (P00797 whole entry): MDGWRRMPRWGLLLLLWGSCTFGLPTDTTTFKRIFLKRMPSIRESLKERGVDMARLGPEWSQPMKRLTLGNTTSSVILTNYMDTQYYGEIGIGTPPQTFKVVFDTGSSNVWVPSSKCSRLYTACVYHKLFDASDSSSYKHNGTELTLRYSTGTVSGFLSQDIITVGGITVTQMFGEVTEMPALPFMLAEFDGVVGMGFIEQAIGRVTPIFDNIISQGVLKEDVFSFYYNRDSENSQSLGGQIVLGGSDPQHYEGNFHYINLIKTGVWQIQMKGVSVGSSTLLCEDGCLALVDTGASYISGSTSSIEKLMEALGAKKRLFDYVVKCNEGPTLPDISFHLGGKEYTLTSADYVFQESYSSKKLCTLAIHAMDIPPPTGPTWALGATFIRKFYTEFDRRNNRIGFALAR
# In short: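 Human plasma renin acting on endogenous plasma angiotensinogen at pH 7.4 (phosphate), 37°C. Renin and substrate levels were not measured. 8-Hydroxyquinoline or phenylmethanesulfonyl fluoride served as angiotensinase inhibitor. Angiotensin I was measured by radioimmunoassay. I50 values were generally reproducible within ±30%.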
# Renin [2] = target: T1, Renin; test: Inhibition of purified human kidney renin, fluorometric assay using a synthetic tetradecapeptide renin substrate at 10e-9 M concentration
# In short: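 Purified human kidney renin with synthetic tetradecapeptide substrate, read fluorometrically for peptidal amino termini, at 37°C in 0.10 M citrate phosphate, pH 7.20. Ki from linear I/V vs. [I] plots, assuming competitive inhibition. Estimated error ±20%.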
# Renin [3] = target: T1, Renin; test: Inhibition of purified human kidney renin, radioimmunoassay using a synthetic tetradecapeptide renin substrate at 10e-9 M concentration
# Renin [4] = target: T1, Renin; test: Inhibition of purified human kidney renin, radioimmunoassay using the natural substrate partially pure angiotensinogen at 10e-9 M concentration
# In short: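 Purified human kidney renin (0.02 ng) with 500 ng partially purified human angiotensinogen (0.08 μM, about 1% pure), 60 min at 37°C in 0.1 M citrate phosphate, pH 7.20. Inhibitor added in 10% methanol or DMF. Quenched by boiling for 1 min.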
# Renin (Sus scrofa) = test: Inhibition of hog kidney renin at 10e-9 M concentration; conditions: read-out: I50
IC50 (Renin [1]),Ki (Renin [2]),Ki (Renin [3]),Ki (Renin [4]),IC50 (Renin (Sus scrofa)),Compound
127 nM,0.064 nM,0.04 nM,97 nM,280 nM,CC(C)CC(NC(=O)[C@H](Cc1c[nH]cn1)NC(=O)[C@H](Cc1ccccc1)NC(=O)OC(C)(C)C)C(O)CC(=O)N[C@@H](CC(C)C)C(=O)NC1CCN(Cc2ccccc2)CC1 (stereo not given in full)
569 nM,120 nM,520 nM,320 nM,5.8 nM,C=C1c2ccccc2CC(NC(=O)[C@H](CC(C)C)NC(=O)CC(O)C(CC(C)C)NC(=O)[C@H](Cc2c[nH]cn2)NC(=O)[C@H](Cc2ccccc2)NC(=O)OC(C)(C)C)c2ccccc21 (stereo not given in full)
49 nM,19 nM,6 nM,100 nM,14 nM,"CC(C)CC(NC(=O)[C@H](Cc1cnc[nH]1)NC(=O)[C@H](Cc1ccccc1)NC(=O)OC(C)(C)C)C(O)CC(=O)N[C@@H](CC(C)C)C(=O)NC(C)c1ccccc1 (single isomer, unassigned; (+))"
178 nM,67 nM,36 nM,220 nM,480 nM,CC(C)CC(NC(=O)[C@H](Cc1c[nH]cn1)NC(=O)[C@H](Cc1ccccc1)NC(=O)OC(C)(C)C)C(O)CC(=O)N[C@@H](CC(C)C)C(=O)NC(C)C(O)c1ccccc1 (stereo not given in full)
